Assay results of several laboratories.
Lines come from different studies, so protocols differ.
Effect on: cell growth or viability

SMILES	cell line	method	concentration	time	endpoint	value
COc1cccc2c1C(=O)c1c(O)c3c(c(O)c1C2=O)C[C@@](O)(C(=O)CO)C[C@@H]3O[C@H]1C[C@H](N)[C@H](O)[C@H](C)O1	MDA-MB-231	MTT	25 µM	48 h	viability	33.8%
CC(=O)OC[C@@]1(C)[C@H]2CC[C@@H]3CN(C(C)C)[C@@H](C4=CCOC4=O)C[C@H]3[C@]2(C)CC[C@H]1OC(C)=O	MRC5	ATP luminescence	25 µM	72 h	cell death	-2.1%
CC(C)(C)CC(C)(C)Nc1c(-c2cccnc2)nc2ncccn12	MDA-MB-231	MTT	25 µM	48 h	viability	85.2%
Cc1cn([C@@H]2C[C@H](O)[C@@H](CNC(=O)Nc3ccc(-c4ccccc4)cc3)O2)c(=O)[nH]c1=O	MRC5	–	–	–	CC50	> 50 µM
COc1cc(C)cc2oc(-c3ccccc3)cc(=O)c12	HS27	MTT	–	24 h	CC50	> 200 µM
CC1(C)OC[C@@]2(C)[C@H]3CC[C@@H]4CN(Cc5cccs5)[C@@H](C5=CCOC5=O)C[C@H]4[C@]3(C)CC[C@H]2O1	MRC5	ATP luminescence	25 µM	72 h	cell death	-0.9%
COc1cc(OC)c2c(=O)cc(-c3ccc(N(C)C)cc3)oc2c1-c1c(OC)cc(OC)c2c(=O)cc(-c3ccc(N(C)C)cc3)oc12	HS27	MTT	–	24 h	CC50	> 200 µM
NCC(NC(=O)c1ccc(-c2ccc(C(F)(F)F)c(F)c2)[nH]1)c1nc(CO)cs1 (stereo not drawn)	U87.CD4.CXCR4	XTT	–	72 h	CC50	35 µM
COc1cc(OC)c2c(=O)cc(-c3ccccc3)oc2c1-c1c(OC)cc(OC)c2c(=O)cc(-c3ccccc3)oc12	HS27	MTT	–	24 h	CC50	> 200 µM
CC1(C)OC[C@@]2(C)[C@H]3CC[C@@H]4CN(Cc5ccc(C(F)(F)F)cc5)[C@@H](C5=CCOC5=O)C[C@H]4[C@]3(C)CC[C@H]2O1	MRC5	ATP luminescence	25 µM	72 h	cell death	7.1%
COc1cc(OC)c2c(=O)cc(-c3ccc(C(F)(F)F)cc3)oc2c1	HS27	MTT	–	24 h	CC50	> 200 µM
COc1ccc(-c2nc3ncccn3c2NC(C)(C)CC(C)(C)C)cc1O	MDA-MB-231	MTT	25 µM	48 h	viability	67.3%
